The target of data set [1] is hERG (KCNH2) (Homo sapiens, UniProt Q12809). The experiment in a line: Inhibition of human ERG channel at 10 uM by ionworks assay relative to control. In short, it runs like this: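 hERG current measured on IonWorks Quattro with test compound at 10 µM. Expressed as % inhibition.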
Background: The patch-clamp technique gives a direct electrical read-out from membranes.

For data set [2], the target named is CYP2D6 (Homo sapiens, UniProt P10635). The experiment in a line: Inhibition of CYP2D6 (unknown origin) assessed as 1'-hydroxybufuralol production at 10 uM after 20 mins by LC/MS/MS analysis relative to control. The settings on record: probe bufuralol (measured as 1'-hydroxybufuralol production). The data set is classed as ADME. In short, it runs like this:
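10 µmol/L bufuralol incubated with 2 nmol/L CYP2D6 from insect cells expressing the enzyme, with 10 µmol/L test compound, for 20 min at 37 °C. 1'-hydroxybufuralol quantified by LC/MS/MS. Expressed as % inhibition.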

In data set [3] the target is Sodium-dependent dopamine transporter (Homo sapiens, UniProt Q01959). The experiment in a line: Displacement of [3H]-dopamine from human DAT expressed in CHO cells by TopCounting analysis. The data set is classed as cell-based. An outline of the steps:
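CHO cells stably expressing human DAT, plated overnight at 3 × 10⁵ cells/mL in HEPES-buffered saline with 0.5% BSA. Compound added, then [³H]-dopamine (200 nM diluted stock) with cold dopamine. Uptake for 60 min, two PBS washes, scintillation counting. Activity relative to 100 µM nomifensine as 100%. IC50 and 95% CI from n = 2.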
Background: Displacement assays read how much labelled ligand stays bound in the presence of the test substance.

Data set [4] deals with Sodium-dependent noradrenaline transporter (Homo sapiens, UniProt P23975). Description: Displacement of [3H]-norepinephrine from human NET expressed in CHO cells by TopCounting analysis. The data set is classed as cell-based. In short, it runs like this:
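CHO cells stably expressing human NET, plated overnight at 3 × 10⁵ cells/mL in HEPES-buffered saline with 0.5% BSA. Compound added, then [³H]-norepinephrine (200 nM diluted stock). Uptake stopped at 45 min with two PBS washes, then scintillation counting. IC50 and 95% CI from n = 2.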

Data set [5] addresses Sodium-dependent serotonin transporter (Homo sapiens, UniProt P31645). Description: Displacement of [3H]-hydroxytryptamine from human SERT expressed in CHO cells by TopCounting analysis. Type of data set: cell-based. An outline of the steps:
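CHO cells stably expressing human SERT, plated overnight at 3 × 10⁵ cells/mL in HEPES-buffered saline with 0.5% BSA. Compound added, then [³H]-5-HT (200 nM diluted stock). Uptake stopped at 20 min with two PBS washes, then scintillation counting. Activity relative to 10 µM paroxetine.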

The test system of data set [6] is Mus musculus. Description: Antidepressant activity in orally dosed ICR mouse after 60 mins by tail suspension test. As to conditions: po, 1 h, read-out: MED. The data set is classed as functional. An outline of the steps: (§1)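 Male 7-week-old ICR mice, n = 11/group. Drug or vehicle (distilled water) given orally at 10 mL/kg; test run 60 min later. Mice hung by the tail from a strain-gauge hook, and immobility scored from load variation over a 10 min test. Average immobility ratio (%) per group; significance by parametric Williams' test, P < .025.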

Data set [7] deals with Mus musculus. The experiment in a line: Antidepressant activity in ICR mouse assessed as DA level at 10 mg/kg, po after 120 mins by microdialysis relative to control. Type of data set: functional. In short, it runs like this: (§2)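 Male 6-week-old ICR mice; probe implanted stereotaxically into medial prefrontal cortex under pentobarbital, 1 day recovery. Perfusion with Ringer at 2 µL/min; after ≥120 min stabilisation, dialysate collected every 20 min. Baseline from mean of three stable samples. Drug in water given orally at 10 mL/kg; collection continued 120 min. 5-HT, NE and DA measured by HPLC with electrochemical detection.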

Data set [8] has as its system Mus musculus. The experiment in a line: Antidepressant activity in ICR mouse assessed as NE level at 10 mg/kg, po after 120 mins by microdialysis relative to control. The data set is classed as functional. An outline of the steps: as §2
The subject of data set [9] is Mus musculus. Description: Antidepressant activity in ICR mouse assessed as 5-HT level at 10 mg/kg, po after 120 mins by microdialysis relative to control. The data set is classed as functional. In short, it runs like this: as §2
Data set [10] has as its system Mus musculus. Description: Ex vivo receptor occupancy of DAT in po dosed ICR mouse after 1 hr in presence of [3H]-WIN35428. Type of data set: functional, organism-based. In short, it runs like this: (§3)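 Oral dosing in mice; 1 h later, frontal cortex and striatum dissected. Unwashed homogenate incubated with [³H]-citalopram (25 nM, SERT), [³H]-nisoxetine (25 nM, NET) or [³H]-WIN35428 (50 nM, DAT). Occupancy taken as percent inhibition of specific binding.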

The test system of data set [11] is Mus musculus. The experiment in a line: Ex vivo receptor occupancy of NET in po dosed ICR mouse after 1 hr in presence of [3H]-nisoxetine. Type of data set: functional, organism-based. An outline of the steps:
as §3

Data set [12] relates to Mus musculus. Description: Ex vivo receptor occupancy of SERT in po dosed ICR mouse after 1 hr in presence of [3H]-citalopram. Type of data set: functional, organism-based. In short, it runs like this:
as §3

For data set [13], the system named is Mus musculus. The experiment in a line: Antidepressant activity in ICR mouse assessed as reduction in immobility rate at 10 mg/kg, po after 60 mins by tail suspension test. Type of data set: functional, organism-based. Set-up: dose 10 mg/kg. In short, it runs like this: as §1
Data set [14] relates to Mus musculus. The experiment in a line: Antidepressant activity in po dosed ICR mouse assessed as immobility rate after 60 mins by tail suspension test. The data set is classed as functional, organism-based. In short, it runs like this: as §1

18 compounds from ChEMBL document CHEMBL2406994, “Novel triple reuptake inhibitors with low risk of CAD associated liabilities: design, synthesis and biological activities of 4-[(1S)-1-(3,4-dichlorophenyl)-2-methoxyethyl]piperidine and related compounds” (Bioorg Med Chem, 2013) can be followed below.

The source made the active and inactive calls. No cut-off for these calls is given here.

Sodium-dependent noradrenaline transporter, sequence (P23975 whole entry): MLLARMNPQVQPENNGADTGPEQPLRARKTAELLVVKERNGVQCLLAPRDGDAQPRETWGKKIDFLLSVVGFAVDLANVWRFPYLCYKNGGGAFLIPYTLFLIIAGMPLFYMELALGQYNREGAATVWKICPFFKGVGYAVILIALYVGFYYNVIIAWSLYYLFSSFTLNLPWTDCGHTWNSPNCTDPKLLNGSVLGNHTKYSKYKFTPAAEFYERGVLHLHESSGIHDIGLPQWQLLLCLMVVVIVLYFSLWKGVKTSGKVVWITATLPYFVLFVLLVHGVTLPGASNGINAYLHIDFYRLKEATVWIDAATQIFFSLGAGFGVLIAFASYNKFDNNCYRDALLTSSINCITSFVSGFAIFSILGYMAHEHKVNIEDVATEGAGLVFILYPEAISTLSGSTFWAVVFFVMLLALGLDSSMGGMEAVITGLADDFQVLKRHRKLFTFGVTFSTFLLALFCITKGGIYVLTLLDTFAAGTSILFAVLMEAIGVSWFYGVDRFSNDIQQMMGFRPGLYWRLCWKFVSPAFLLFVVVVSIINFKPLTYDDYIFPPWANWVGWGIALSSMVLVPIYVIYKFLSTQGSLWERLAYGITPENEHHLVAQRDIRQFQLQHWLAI
CYP2D6, sequence (P10635 whole entry): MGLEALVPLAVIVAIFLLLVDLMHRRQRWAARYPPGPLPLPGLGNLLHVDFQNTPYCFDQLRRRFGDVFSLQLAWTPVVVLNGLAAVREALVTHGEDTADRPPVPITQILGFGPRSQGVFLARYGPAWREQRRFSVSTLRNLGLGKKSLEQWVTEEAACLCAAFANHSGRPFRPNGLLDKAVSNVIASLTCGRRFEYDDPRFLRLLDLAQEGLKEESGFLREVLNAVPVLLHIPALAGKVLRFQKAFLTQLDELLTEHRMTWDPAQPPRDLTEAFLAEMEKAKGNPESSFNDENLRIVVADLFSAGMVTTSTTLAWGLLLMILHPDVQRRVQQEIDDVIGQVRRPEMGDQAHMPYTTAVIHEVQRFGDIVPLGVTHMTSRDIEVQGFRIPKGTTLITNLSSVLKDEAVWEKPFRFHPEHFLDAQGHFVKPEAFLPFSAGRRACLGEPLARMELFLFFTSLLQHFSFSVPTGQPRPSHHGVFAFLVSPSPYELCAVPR
Sodium-dependent dopamine transporter, sequence (Q01959 whole entry): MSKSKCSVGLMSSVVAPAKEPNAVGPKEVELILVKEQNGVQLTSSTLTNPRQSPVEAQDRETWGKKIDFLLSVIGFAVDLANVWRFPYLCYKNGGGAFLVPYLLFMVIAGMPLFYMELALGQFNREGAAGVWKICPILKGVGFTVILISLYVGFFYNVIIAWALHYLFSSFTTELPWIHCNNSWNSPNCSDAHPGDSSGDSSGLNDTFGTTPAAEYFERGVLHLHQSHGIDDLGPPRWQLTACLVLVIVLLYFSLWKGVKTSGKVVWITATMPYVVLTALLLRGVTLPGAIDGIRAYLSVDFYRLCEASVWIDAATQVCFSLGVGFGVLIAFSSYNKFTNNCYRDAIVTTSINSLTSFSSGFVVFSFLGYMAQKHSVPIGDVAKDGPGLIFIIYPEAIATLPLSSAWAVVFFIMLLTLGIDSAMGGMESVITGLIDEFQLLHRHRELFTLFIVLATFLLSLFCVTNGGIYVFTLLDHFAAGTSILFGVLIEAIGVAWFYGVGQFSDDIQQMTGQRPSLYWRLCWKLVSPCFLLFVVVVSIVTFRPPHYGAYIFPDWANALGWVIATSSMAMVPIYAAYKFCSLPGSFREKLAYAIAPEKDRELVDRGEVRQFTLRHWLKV
hERG (KCNH2), sequence (Q12809 whole entry): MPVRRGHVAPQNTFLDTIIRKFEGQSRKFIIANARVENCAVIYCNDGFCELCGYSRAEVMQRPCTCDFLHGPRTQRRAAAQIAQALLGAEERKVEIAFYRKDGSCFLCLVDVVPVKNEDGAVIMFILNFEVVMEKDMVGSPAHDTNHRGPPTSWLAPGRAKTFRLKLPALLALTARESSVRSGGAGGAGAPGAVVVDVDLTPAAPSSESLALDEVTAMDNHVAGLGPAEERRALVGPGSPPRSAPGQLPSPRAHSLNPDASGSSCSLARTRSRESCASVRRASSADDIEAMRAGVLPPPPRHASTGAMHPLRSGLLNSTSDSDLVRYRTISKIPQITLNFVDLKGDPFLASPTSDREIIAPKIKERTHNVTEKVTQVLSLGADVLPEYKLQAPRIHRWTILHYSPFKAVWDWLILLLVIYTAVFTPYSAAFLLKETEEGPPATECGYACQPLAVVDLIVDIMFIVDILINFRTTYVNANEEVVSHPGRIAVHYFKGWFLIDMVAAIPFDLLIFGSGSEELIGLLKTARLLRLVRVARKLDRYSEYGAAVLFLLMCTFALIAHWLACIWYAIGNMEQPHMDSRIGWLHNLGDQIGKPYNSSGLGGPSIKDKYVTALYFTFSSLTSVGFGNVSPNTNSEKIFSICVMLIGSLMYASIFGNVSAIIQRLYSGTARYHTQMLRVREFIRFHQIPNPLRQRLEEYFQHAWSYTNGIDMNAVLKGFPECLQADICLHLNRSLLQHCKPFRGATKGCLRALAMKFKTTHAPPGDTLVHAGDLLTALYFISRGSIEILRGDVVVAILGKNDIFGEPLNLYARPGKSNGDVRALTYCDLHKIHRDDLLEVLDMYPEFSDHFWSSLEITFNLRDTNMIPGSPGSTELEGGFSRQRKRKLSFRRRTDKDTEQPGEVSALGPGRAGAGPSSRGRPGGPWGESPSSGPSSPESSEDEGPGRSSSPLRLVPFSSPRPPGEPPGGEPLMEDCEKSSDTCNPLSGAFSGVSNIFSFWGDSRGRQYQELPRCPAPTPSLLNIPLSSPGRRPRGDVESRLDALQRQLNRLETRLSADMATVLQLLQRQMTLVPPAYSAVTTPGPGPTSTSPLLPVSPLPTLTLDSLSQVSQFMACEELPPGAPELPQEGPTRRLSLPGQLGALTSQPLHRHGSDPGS
Sodium-dependent serotonin transporter, sequence (P31645 whole entry): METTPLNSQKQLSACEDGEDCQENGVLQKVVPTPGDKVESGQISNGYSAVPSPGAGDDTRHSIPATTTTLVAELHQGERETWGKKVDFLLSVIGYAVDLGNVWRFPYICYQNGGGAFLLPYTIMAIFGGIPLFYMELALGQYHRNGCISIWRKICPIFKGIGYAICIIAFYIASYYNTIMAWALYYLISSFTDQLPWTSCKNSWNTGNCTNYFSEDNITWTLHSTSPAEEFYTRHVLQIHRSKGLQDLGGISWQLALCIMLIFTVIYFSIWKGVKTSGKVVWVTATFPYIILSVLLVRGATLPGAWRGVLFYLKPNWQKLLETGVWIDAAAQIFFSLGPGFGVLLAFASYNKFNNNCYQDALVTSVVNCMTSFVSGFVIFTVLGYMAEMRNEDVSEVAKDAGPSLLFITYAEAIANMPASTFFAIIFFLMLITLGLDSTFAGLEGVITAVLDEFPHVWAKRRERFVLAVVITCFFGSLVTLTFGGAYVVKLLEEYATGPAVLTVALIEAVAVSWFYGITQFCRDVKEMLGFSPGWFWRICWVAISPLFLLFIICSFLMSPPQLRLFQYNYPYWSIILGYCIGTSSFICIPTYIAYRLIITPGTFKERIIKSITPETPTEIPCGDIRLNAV

Take `CCC(=O)C(c1ccc(Cl)c(Cl)c1)C1CCNCC1` (racemic): in data set [1], the inhibition at 10 µM was 51%. The inhibition at 20 min, 10 µM in data set [2] is 6.1%. In addition, the results for the half-inhibitory concentration (IC50) in data set [3], in data set [4] and in data set [5] were 100 nM, 28 nM and 18 nM, respectively.

On to `CC(=O)C(c1ccc(Cl)c(Cl)c1)C1CCNCC1.Cl` (racemic), for which, in data set [6], the minimal effective dose stood at 30 mg/kg. In [1], the inhibition at 10 µM was 40%. Moreover, the inhibition at 20 min, 10 µM in data set [2] is 11%. The IC50 in data set [3] was found to be 180 nM; in [4], 44 nM; in [5], 21 nM.

`COCC(c1ccc(F)c(Cl)c1)C1CCNCC1` (racemic): the inhibition at 10 µM in [1] stood at 24%. Moreover, the inhibition at 20 min, 10 µM in [2] is -18%. Besides, the IC50 in [3] was determined as 580 nM; in data set [4], 70 nM; in data set [5] it was 32 nM.

For the compound `COCC(c1ccc(Cl)c(Cl)c1)C1CCNCC1.Cl` (racemic), the minimal effective dose in data set [6] stood at 3 mg/kg. Besides, the inhibition at 10 µM in data set [1] came to 42%. Also, the inhibition at 20 min, 10 µM in data set [2] turned out to be 5.7%. Further, the concentration for half-maximal inhibition (IC50) in data set [3] came out at 190 nM; in data set [4] it was 14 nM; in [5], 11 nM.

`CCSCC(c1ccc(Cl)c(Cl)c1)C1CCNCC1` (racemic): in data set [1], the inhibition at 10 µM is 94%. Besides, in [2], the inhibition at 20 min, 10 µM worked out at 55%. Besides, the 50% inhibitory concentration (IC50) turned out to be 72 nM in data set [3], 8.7 nM in data set [4] and 9.2 nM in [5].

Turning to `COCC(c1ccc2ccccc2c1)C1CCNCC1` (racemic), the inhibition at 10 µM in data set [1] is 38%. In [2], the inhibition at 20 min, 10 µM turned out to be 22%. Moreover, the results for the IC50 in data set [3], in data set [4] and in data set [5] were 1100 nM, 36 nM and 2.1 nM, respectively.

In the case of `CC(c1ccc(Cl)c(Cl)c1)C1CCNCC1.Cl` (racemic), the minimal effective dose in data set [6] is 3 mg/kg. Besides, the inhibition at 10 µM in data set [1] amounted to 72%. Moreover, the inhibition at 20 min, 10 µM in [2] is 27%. Also, the figures for the IC50 in [3], in [4] and in [5] were 160 nM, 25 nM and 12 nM, respectively.

For the compound `COCC(c1ccc(Cl)cc1)C1CCNCC1` (racemic), the inhibition at 10 µM in data set [1] is 22%. Also, in [2], the inhibition at 20 min, 10 µM was -2.8%. The IC50 is 1700 nM in data set [3], 130 nM in [4] and 120 nM in [5].

For the compound `COC[C@H](c1ccc(Cl)c(Cl)c1)C1CCNCC1.Cl`, the Activity in data set [7] is 270%; in data set [8] it was 400%; in data set [9] it was 180%; in data set [10], “Dose-dependent effect”; in data set [11], “Dose-dependent effect”; in data set [12], “Dose-dependent effect”. The Activity result in data set [14] was “Dose-dependent effect”. The result in data set [13] was Active. Moreover, in data set [6], the minimal effective dose came out at 10 mg/kg. Also, the inhibition at 10 µM in data set [1] was found to be 48%. Moreover, the inhibition at 20 min, 10 µM in data set [2] was determined as 14%. Also, the half-maximal inhibitory concentration (IC50) was 180 nM in data set [3], 15 nM in data set [4] and 130 nM in data set [5].

As for `CS(=O)(=O)CC(c1ccc(Cl)c(Cl)c1)C1CCNCC1` (racemic), the inhibition at 10 µM in data set [1] was found to be 9%. In data set [2], the inhibition at 20 min, 10 µM came to 3.9%. Besides, the figures for the IC50 in data set [3], in data set [4] and in data set [5] were 2200 nM, 200 nM and 340 nM, respectively.

Regarding `COC[C@@H](c1ccc(Cl)c(Cl)c1)C1CCNCC1.Cl`, the minimal effective dose in [6] was 10 mg/kg. Also, the inhibition at 10 µM in data set [1] is 46%. For the same compound, in data set [2], the inhibition at 20 min, 10 µM was 13%. Also, the figures for the half-maximal inhibitory concentration (IC50) in data set [3], in data set [4] and in data set [5] were 470 nM, 21 nM and 5.7 nM, respectively.

As for `OCC(c1ccc(Cl)c(Cl)c1)C1CCNCC1` (racemic), in [1], the inhibition at 10 µM stood at 12%. The inhibition at 20 min, 10 µM in data set [2] is -1.5%. Further, the half-maximal inhibitory concentration (IC50) in [3] worked out at 2400 nM; in [4], 110 nM; in [5], 79 nM.

With `CCCC(=O)C(c1ccc(Cl)c(Cl)c1)C1CCNCC1` (racemic), the inhibition at 10 µM in data set [1] is 72%. Also, the inhibition at 20 min, 10 µM in data set [2] stood at 20%. Also, the figures for the IC50 in data set [3], in data set [4] and in data set [5] were 26 nM, 22 nM and 37 nM, respectively.

Consider `CCOCC(c1ccc(Cl)c(Cl)c1)C1CCNCC1.Cl` (racemic), for which the minimal effective dose in [6] is 3 mg/kg. Further, in data set [1], the inhibition at 10 µM was 89%. Besides, the inhibition at 20 min, 10 µM in data set [2] was found to be 44%. The values for the IC50 in data set [3], in data set [4] and in data set [5] were 170 nM, 28 nM and 16 nM, respectively.

Consider `CCOC(=O)C(c1ccc(Cl)c(Cl)c1)C1CCNCC1` (racemic), for which the inhibition at 10 µM in data set [1] is 110%. Further, the inhibition at 20 min, 10 µM in data set [2] is 38%. The results for the concentration for half-maximal inhibition (IC50) in data set [3], in [4] and in data set [5] were 97 nM, 12 nM and 9.3 nM, respectively.

With `CSCC(c1ccc(Cl)c(Cl)c1)C1CCNCC1.Cl` (racemic), the minimal effective dose in data set [6] was found to be 30 mg/kg. Besides, in data set [1], the inhibition at 10 µM amounted to 73%. Moreover, in [2], the inhibition at 20 min, 10 µM was determined as 32%. Besides, the figures for the IC50 in data set [3], in data set [4] and in data set [5] were 79 nM, 9.3 nM and 9.1 nM, respectively.

Regarding `COCC(c1cccc(Cl)c1)C1CCNCC1` (racemic), the inhibition at 10 µM in [1] is 23%. Besides, the inhibition at 20 min, 10 µM in data set [2] amounted to 2%. Also, the concentration for half-maximal inhibition (IC50) in [3] is 2600 nM; in data set [4], 98 nM; in data set [5] it was 180 nM.

Turning to `COC(=O)C(c1ccc(Cl)c(Cl)c1)C1CCNCC1` (racemic), in data set [1], the inhibition at 10 µM amounted to 56%. In addition, the inhibition at 20 min, 10 µM in data set [2] turned out to be 13%. Further, the IC50 was 220 nM in [3], 18 nM in data set [4] and 5.2 nM in data set [5].

As usually defined, the inhibition is the change of the read-out against control, counted positive when it falls. In general, IC50 refers to the point on the concentration scale where inhibition reaches its midpoint. The low end stands for greater potency in that assay, the high end for weaker potency in that assay.
